Source: PubChem
SR-BI HDL uptake – blocks mouse SR-BI lipid uptake from DiI-HDL. AID 488896. inhibition, % at 12.5 µM. Q61009. 320,000 compounds, 0.96% hits. ldlA[mSR-BI] CHO cells, DiI-HDL uptake fluorescence, 3 h;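 active = mean replicate inhibition of at least 70% and a set share of replicates each scoring 70 or more; inconclusive = meets just one of the two criteria; inactive = fails both criteria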;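 note: 0% = median of neutral control wells and 100% = median of positive control wells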
Target sequence (Q61009 whole entry, looked up): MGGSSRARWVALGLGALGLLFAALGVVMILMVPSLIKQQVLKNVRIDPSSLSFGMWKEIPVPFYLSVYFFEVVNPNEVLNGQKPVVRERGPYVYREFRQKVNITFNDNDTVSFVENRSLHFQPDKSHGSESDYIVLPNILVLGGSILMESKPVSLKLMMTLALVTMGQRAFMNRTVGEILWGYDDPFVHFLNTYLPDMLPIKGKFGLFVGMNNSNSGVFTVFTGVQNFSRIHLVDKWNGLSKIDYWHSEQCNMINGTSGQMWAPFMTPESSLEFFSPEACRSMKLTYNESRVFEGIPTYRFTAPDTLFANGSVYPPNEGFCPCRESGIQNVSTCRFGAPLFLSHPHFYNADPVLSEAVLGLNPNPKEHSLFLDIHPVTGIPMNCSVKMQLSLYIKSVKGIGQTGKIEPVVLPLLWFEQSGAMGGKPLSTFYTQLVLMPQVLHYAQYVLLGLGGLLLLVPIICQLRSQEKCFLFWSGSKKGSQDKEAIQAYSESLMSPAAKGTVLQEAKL
C2C12 statin – suppression of simvastatin myotoxicity; AID 602340; 330,000 compounds, 0.78% hits; C2C12 myotubes + simvastatin, ATP luminescence, 48 h; scaled: DMSO 0, geranylgeraniol control 100; rescue of ATP level, % at 7.49 µM;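 active = mean ATP rescue above about 67%, or every replicate alone reaching that limit, limit read from the data, passing the limit was not always enough; inconclusive = no clear call, values can overlap the other calls; inactive = mean under the limit and some replicate under it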;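 note: myotubes were challenged with 10 µM simvastatin during compound exposure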
SR-BI uptake up – SR-BI HDL lipid transfer activation; CHO ldlA[mSR-BI] cells, DiI-HDL uptake fluorescence, 3 h; 100 = double the neutral-control signal; activation, % at 12.5 µM; 320,000 compounds, 0.096% hits; AID 504775;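 active = mean replicate activation of at least 60% and every replicate at or above 60%; inconclusive = mean or all-replicate condition met, but not both; inactive = mean below 60% and not all replicates reaching 60%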;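 note: 0% = median plate neutral-control signal and 100% = twice that signal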
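Test system: SR-BI-overexpressing, LDLR-lacking CHO cells; Also added: labelled HDL, 10 µg/mL; Measured by: bottom-read cell fluorescence after medium removal, ex 550/em 595 nm; Timing: 3 h uptake period with compound, 37 °C; Buffer or medium: F12, 0.5% BSA, 25 mM HEPES; Doses: single compound concentration, delivered by pin transfer.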
Vif inh – HIV Vif inhibition | HEK293T cells, Vif self-association by quenched fluorescence, imaging, 24 h | inhibition, % at 7.49 µM | 340,000 compounds, 0.35% hits; in the data active = inhibition above about 50%, passing the limit was not always enough; inconclusive = no clear call, values can overlap the other calls; inactive = below about 31%
* = called active by the depositor. Sampled rows, rich in hits. Any-hit rate of the full collection: about 1.7%.

How did CCN(CC)c1ccc(C(=C2C=CC(=[N+](CC)CC)C=C2)c2ccccc2)cc1 do in these assays?
SR-BI HDL uptake: 54; SR-BI uptake up: -54; Vif inh: -12

How did O=C(N/N=C/c1ccccc1O)c1cccc2ccccc12 do in these assays?
SR-BI HDL uptake: 51; C2C12 statin: -11; SR-BI uptake up: -51; Vif inh: 3

How did CCCC(=O)Nc1ccc2c(c1)OC[C@H](C)N(Cc1ccc(F)cc1)C[C@H](C)[C@@H](OC)CN(C)C2=O do in these assays?
C2C12 statin: 29

How did N#CC1=C(N)N(c2ccccc2)C(=O)C1 do in these assays?
SR-BI HDL uptake: -25; C2C12 statin: 106*; SR-BI uptake up: 25; Vif inh: 4

How did O=C(Nc1ccc(C(F)(F)F)cc1)c1ccc2nc[nH]c2c1 do in these assays?
SR-BI HDL uptake: 3; C2C12 statin: -21; SR-BI uptake up: -3; Vif inh: -10

What do the screens show for `Cc1cc(C)n(CCNC(=O)c2cc(COc3c(F)cccc3F)on2)n1`?
SR-BI HDL uptake: 5; C2C12 statin: 3; SR-BI uptake up: -5; Vif inh: 52*

What do the screens show for `O=C(/C=N/O)NCc1cccnc1`?
SR-BI HDL uptake: -11; C2C12 statin: 4; SR-BI uptake up: 11; Vif inh: -5

Results for CC=Cc1ccc2n(c1=O)C[C@@H]1[C@@H](CO)[C@H](C(=O)N(C)C)N(CC3CCCCC3)[C@H]21 (mixture of isomers) ?
C2C12 statin: 8

Results for Cc1ccc(S(=O)(=O)Nc2ccc3c(c2)CC(=O)N([C@H](C)CO)C[C@H](C)[C@@H](CN(C)CC2CCCCC2)O3)cc1 ?
C2C12 statin: 64

How did CO[C@@H]1CN(C)C(=O)c2ccc(NC(=O)NC3CCCCC3)cc2OC[C@@H](C)NC[C@H]1C do in these assays?
C2C12 statin: -27

How did O=C(NNC(=O)c1ccc(-c2ccccc2)cc1)c1ccccc1 do in these assays?
SR-BI HDL uptake: 6; SR-BI uptake up: -6; Vif inh: 2

What do the screens show for `C[C@@H]1CN([C@H](C)CO)C(=O)c2cc(-c3ccc(F)cc3)cnc2O[C@H]1CN(C)C(=O)Cc1ccccn1`?
C2C12 statin: -1

Results for Cc1noc(C)c1S(=O)(=O)N(C)C[C@@H]1OCc2cn(nn2)CCCC(=O)N([C@H](C)CO)C[C@@H]1C ?
C2C12 statin: -6

How did C[C@H]1CN([C@@H](C)CO)C(=O)Cc2cc(NC(=O)CCCCCC(=O)Nc3ccccc3N)ccc2O[C@@H]1CN(C)Cc1ccccc1 do in these assays?
C2C12 statin: 18

Results for COC(=O)c1cccc(NC(=O)Nc2ccccc2OC)c1 ?
SR-BI HDL uptake: 81*; SR-BI uptake up: -81; Vif inh: 0

Results for CCn1c(SCC(=O)Nc2nc(C)c(C(=O)OC)s2)nnc1C(C)C ?
SR-BI HDL uptake: 13; C2C12 statin: 82*; SR-BI uptake up: -13; Vif inh: 2

Results for CO[C@@H]1CN(C)C(=O)c2ccc(NC(=O)C3CCOCC3)cc2OC[C@@H](C)N(C)C[C@@H]1C ?
C2C12 statin: 4

Results for Cc1cc(C)n(C(=O)c2ccc(Cl)c(F)c2F)n1 ?
SR-BI HDL uptake: -7; SR-BI uptake up: 7; Vif inh: 16

Results for CCCNC(=O)N1C[C@H](C)[C@@H](OC)CN(C)C(=O)c2cc(NS(C)(=O)=O)ccc2OC[C@@H]1C ?
C2C12 statin: -8

What do the screens show for `O=C(CCC(=O)N1CCN(S(=O)(=O)c2ccc(Cl)cc2)CC1)Nc1cccc(Br)c1`?
SR-BI HDL uptake: -12; C2C12 statin: 72*; SR-BI uptake up: 12; Vif inh: -5

What do the screens show for `CC(C)CC#Cc1ccc2c(c1)O[C@H](CN(C)C(=O)Cc1ccccn1)[C@@H](C)CN([C@@H](C)CO)S2(=O)=O`?
C2C12 statin: 33

Results for CCOC(=O)c1[nH]c(C)c(C(=O)Nc2cc(OC)ccc2OC)c1C ?
SR-BI HDL uptake: 58; C2C12 statin: -79; SR-BI uptake up: -58; Vif inh: 54*

What do the screens show for `CO[C@@H]1CN(C)C(=O)c2cc(NC(=O)C3CC3)ccc2OC[C@@H](C)N(CCc2ccccc2)C[C@@H]1C`?
C2C12 statin: 0

What do the screens show for `O=C(C1CCCCC1)N1C[C@@H]2[C@H](c3ccccc31)[C@@H](CO)N2C(=O)c1ccccc1`?
C2C12 statin: 2

What do the screens show for `COc1ccc(CN(C)C[C@H]2Oc3c(NS(=O)(=O)c4ccc(F)cc4)cccc3C(=O)N([C@H](C)CO)C[C@H]2C)cc1`?
C2C12 statin: 5

What do the screens show for `C[C@@H]1CN([C@@H](C)CO)S(=O)(=O)c2ccc(C3=CCCCC3)cc2O[C@@H]1CN(C)C(=O)Cc1ccccc1`?
C2C12 statin: -97

Results for N#Cc1c2n(c3c(=O)n(Cc4ccc(Cl)cc4)cnc13)CCCCC2 ?
SR-BI HDL uptake: 11; C2C12 statin: 95*; SR-BI uptake up: -11; Vif inh: 13

How did COc1ccc(/C=N/Nc2cc(C)nc3ccc(OC)cc23)c(OC)c1 do in these assays?
SR-BI HDL uptake: 14; C2C12 statin: -401; SR-BI uptake up: -14; Vif inh: 92*

Results for CO[C@H]1CN(C)C(=O)c2cc(NS(C)(=O)=O)ccc2OC[C@H](C)N(S(C)(=O)=O)C[C@@H]1C ?
C2C12 statin: -9

Results for CCOC(=O)C1CCN(C(=O)c2ccc(OCC(=O)Nc3ccc(OCC)cc3)c(OC)c2)CC1 ?
SR-BI HDL uptake: 83*; SR-BI uptake up: -83; Vif inh: -3

What do the screens show for `COc1ccc(-c2cnc3c(c2)C(=O)N([C@H](C)CO)C[C@@H](C)[C@@H](CN(C)Cc2ccccc2)O3)cc1`?
C2C12 statin: 58

How did COc1ccc(CCNC(=O)c2ccc(-c3cccc([N+](=O)[O-])c3)o2)cc1OC do in these assays?
SR-BI HDL uptake: 72*; SR-BI uptake up: -72; Vif inh: -5

Results for COc1ccc(OC)c(/C=N\NC(=O)c2ccc(-c3ccccc3)cc2)c1 ?
SR-BI HDL uptake: 78*

Results for CC(=O)Nc1sc(/C(C#N)=C\c2cccc(Cl)c2)nc1-c1ccc(C)cc1 ?
SR-BI HDL uptake: 82*; SR-BI uptake up: -82; Vif inh: 0

What do the screens show for `COc1cc(OC)cc(C(=O)NCc2cccnc2)c1`?
SR-BI HDL uptake: -23; C2C12 statin: 129*; SR-BI uptake up: 23; Vif inh: 5

Results for COc1ccc(S(=O)(=O)Nc2ccc3c(c2)C(=O)N([C@H](C)CO)C[C@H](C)[C@H](CN(C)Cc2ccc(Cl)c(Cl)c2)OCCCC[C@@H](C)O3)cc1 ?
C2C12 statin: 79*

How did CN1CCN(C(=O)/C=C/c2ccc(Cl)c(Cl)c2)CC1 do in these assays?
SR-BI HDL uptake: 19; SR-BI uptake up: -19; Vif inh: -7

Results for COCC(=O)N1[C@H](C(=O)NCc2ccccc2)[C@@H](CO)[C@@H]2Cn3c(cccc3=O)[C@@H]21 ?
C2C12 statin: -30

How did COc1ccc(CCNc2nnc(Sc3nnnn3-c3ccccc3)s2)cc1OC do in these assays?
SR-BI HDL uptake: 28; C2C12 statin: -47; SR-BI uptake up: -28; Vif inh: 139*
